The results in this text go back to publication PMC6542785 (Acta Pharmaceutica Sinica. B, 2018).

Structures are written as SMILES. Bounds are passed on as bounds.

Common to all, as to type: cell-based, human
The subject of data set [1] is mitochondria of HeLa cells. As to the kind of experiment: Mitochondria targeting, quantification in isolated mitochondria. Particulars: 10 μg/mL Dox equivalent, flow cytometry, n=3. An outline of the steps: (§1)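 HeLa cells (DMEM) or MCF-7 cells (RPMI-1640), both with 10% FBS, grown at 37 °C, 5% CO2 and treated in 12-well plates with test compound (10 μg/mL Dox equivalent). Collected into mitochondria extraction reagent on ice for 10 min, then homogenised. Spun at 600×g for 10 min; supernatant spun at 11,000×g for 10 min. Pelleted mitochondria analysed for Dox by flow cytometry.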
Background: A flow cytometer gives signals particle by particle.

The test system of data set [2] is mitochondria of MCF-7 cells. Described as above. Particulars: 10 μg/mL Dox equivalent, flow cytometry, n=3. In outline: as §1
The next data set relates to MCF-7/ADR cells. As to the kind of experiment: Dox efflux assay. In outline: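 MCF-7/ADR and MCF-7 cells, in RPMI-1640 with 10% FBS and penicillin/streptomycin (1 μg/mL doxorubicin added to maintain the ADR line), loaded with test compound (10 µg/mL Dox equivalent) for 4 h. Washed, then chased in fresh drug-free medium for 2 or 4 h at 37 °C. Collected and PBS-washed; retained Dox read by flow cytometry. Efflux ratio from retained versus initial uptake; mean ± SD, n=3.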

`COc1cccc2c1C(=O)c1c(O)c3c(c(O)c1C2=O)C[C@@](O)(C(=O)CO)C[C@@H]3O[C@H]1C[C@H](N)[C@H](O)[C@H](C)O1` [Dox, doxorubicin]: the mitochondria distribution in data set [1] and in data set [2] was below 5% in each case. In addition, the entries for the “Dox efflux rate in MCF-7/ADR, fold higher than in MCF-7 cells” value in the data set with MCF-7/ADR cells (2 h in drug-free medium after 4 h loading) and in the data set with MCF-7/ADR cells (4 h in drug-free medium after 4 h loading) were 1.74 fold and 2.08 fold, respectively.
